According to ChEMBL document CHEMBL4334465, “SAR Studies on Aromatic Acylhydrazone-Based Inhibitors of Fungal Sphingolipid Synthesis as Next-Generation Antifungal Agents” (J Med Chem, 2019):
≈ marks a conversion by molar mass, not a printed value. Calls of active or inactive are those of the source. The rule behind the calls is not given here.

Experiments:
Cryptococcus neoformans [1] = test: Antifungal activity against Cryptococcus neoformans H99 measured after 24 to 72 hrs; assay type: functional; conditions: var grubii H99
Method in brief: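 Modified CLSI broth microdilution with inoculum per M27A3. Compounds were serially diluted 32 to 0.03 μg/mL. Media: C. neoformans in HEPES-buffered YNB without amino acids (pH 7.0, 2% glucose); Candida strains in YNB without ammonium sulfate or amino acids plus 1% asparagine (pH 7.0, 2% glucose); A. fumigatus in RPMI (pH 7.0, 2% glucose).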

Cryptococcus neoformans [2] = test: Fungistatic activity against Cryptococcus neoformans H99 by time-kill assay; assay type: functional, organism-based; conditions: var grubii H99
Method in brief: (§1)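 Overnight C. neoformans washed in PBS and resuspended in HEPES-buffered YNB, pH 7.4. 2 × 10⁴ cells exposed to a range of drug concentrations in 10 mL with 0.5% DMSO final, at 37°C, 5% CO₂, shaking at 200 rpm. Aliquots sampled over 96 h, diluted and plated on YPD; CFU counted after 48 h at 30°C.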

A549 = test: Cytotoxicity against human A549 cells after 24 to 48 hrs by MTT assay; assay type: functional; conditions: read-out: LD50 (the source's name)
Method in brief: (§2)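 A549 and HepG2 kept in DMEM with 10% FBS and 1% pen-strep. At passage 7, seeded at 10⁵ cells/well and allowed to adhere 14 h. Compound added at 0.03–128 μg/mL, untreated wells as controls. Incubation 37°C, 5% CO₂ for 24 or 48 h. MTT (5 mg/mL in PBS) added for 4 h, formazan dissolved in DMSO, OD570.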

HepG2 = test: Cytotoxicity against human HepG2 cells after 24 to 48 hrs by MTT assay; assay type: functional; conditions: read-out: LD50 (the source's name); method in brief: as §2
[3] = Selectivity index, ratio of LD50 for human A549 cells to MIC80 for Cryptococcus neoformans H99; assay type: toxicity; conditions: read-out: Selectivity Index
Method in brief: (§3)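 SI = LD₅₀/MIC₈₀. Cytotoxicity: A549 or HepG2 cells (DMEM, 10% FBS, passage 7, 10⁵ cells/well) adhered 14 h, then exposed to 0.03–128 μg/mL for 24 or 48 h at 37°C, 5% CO₂; MTT 4 h, formazan dissolved in DMSO, read at 570 nm. MIC₈₀ against C. neoformans from broth microdilution in HEPES-buffered YNB, pH 7.0.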

[4] = Selectivity index, ratio of LD50 for human HepG2 cells to MIC80 for Cryptococcus neoformans H99; assay type: toxicity; conditions: read-out: Selectivity Index; method in brief: as §3
Cryptococcus neoformans [5] = test: Fungicidal activity against Cryptococcus neoformans H99 measured after 72 hrs by time-kill assay; assay type: functional, var grubii H99; method in brief: as §1
Cryptococcus neoformans [6] = test: Fungicidal activity against Cryptococcus neoformans H99 measured after 48 hrs by time-kill assay; assay type: functional, var grubii H99; method in brief: as §1

Row | SMILES | MIC80 (Cryptococcus neoformans [1]) | Activity (Cryptococcus neoformans [2]) | CC50 (A549) | CC50 (HepG2) | selectivity ratio [3] | selectivity ratio [4] | MFC100 (Cryptococcus neoformans [5]) | MFC100 (Cryptococcus neoformans [6])
1 | O=C(N/N=C/c1cc(Br)cc(Br)c1O)c1cnc2ccccc2c1 | 0.25 µg/mL (≈ 0.557 µM) | Active | 32 µg/mL (≈ 71.3 µM) | 32 µg/mL (≈ 71.3 µM) | 128 | 128 |  | 
2 | O=C(N/N=C/c1cc(Br)ccc1O)c1cc(Br)cc(Br)c1 | 0.06 µg/mL (≈ 0.126 µM) | Active | 16 µg/mL (≈ 33.5 µM) | 16 µg/mL (≈ 33.5 µM) | 267 | 267 |  | 
3 | O=C(N/N=C/c1cc(Br)ccc1O)c1ccc(OC(F)F)cc1 | 0.25 µg/mL (≈ 0.649 µM) |  | 32 µg/mL (≈ 83.1 µM) | 16 µg/mL (≈ 41.5 µM) | 128 | 64 | 2 µg/mL (≈ 5.19 µM) | 
4 | O=C(N/N=C/c1cc(Br)ccc1O)c1ccc(OC(F)(F)F)cc1F | 0.5 µg/mL (≈ 1.19 µM) |  | 64 µg/mL (≈ 152 µM) | 8 µg/mL (≈ 19 µM) | 128 | 16 | 0.5 µg/mL (≈ 1.19 µM) | 
5 | O=C(N/N=C/c1ccc(Br)cc1O)c1cccc(C(F)(F)F)c1 | 0.5 µg/mL (≈ 1.29 µM) |  | 64 µg/mL (≈ 165 µM) | 16 µg/mL (≈ 41.3 µM) | 128 | 32 |  | 2 µg/mL (≈ 5.17 µM)
6 | O=C(N/N=C/c1c(O)ccc2ccccc12)c1ccc(Br)c(Br)c1 | 0.12 µg/mL (≈ 0.268 µM) | Active | 4 µg/mL (≈ 8.93 µM) | 16 µg/mL (≈ 35.7 µM) | 33.3 | 133 |  | 
7 | O=C(N/N=C/c1cc(Cl)ccc1O)c1cccc(F)c1F | 1 µg/mL (≈ 3.22 µM) |  | 72 µg/mL (≈ 232 µM) | 32 µg/mL (≈ 103 µM) | 72 | 32 |  | 0.5 µg/mL (≈ 1.61 µM)
8 | O=C(N/N=C/c1cc(OC(F)(F)F)ccc1O)c1ccc(Br)cc1 | 0.25 µg/mL (≈ 0.62 µM) |  | 16 µg/mL (≈ 39.7 µM) | 64 µg/mL (≈ 159 µM) | 64 | 256 | 1 µg/mL (≈ 2.48 µM) | 
9 | O=C(N/N=C/c1ccc(Br)cc1O)c1cccc(F)c1F | 0.5 µg/mL (≈ 1.41 µM) |  | 16 µg/mL (≈ 45.1 µM) | 16 µg/mL (≈ 45.1 µM) | 32 | 32 |  | 0.25 µg/mL (≈ 0.704 µM)
10 | O=C(N/N=C/c1cc(Br)cc(Br)c1O)c1ccc(OC(F)(F)F)cc1 | 0.5 µg/mL (≈ 1.04 µM) |  | 64 µg/mL (≈ 133 µM) | 16 µg/mL (≈ 33.2 µM) | 128 | 32 | 4 µg/mL (≈ 8.3 µM) | 
11 | CN(C)c1ccc(C(=O)N/N=C/c2ccc(Br)cc2O)cc1 | 0.25 µg/mL (≈ 0.69 µM) | Active | 16 µg/mL (≈ 44.2 µM) | 16 µg/mL (≈ 44.2 µM) | 64 | 64 |  | 
12 | O=C(N/N=C/c1cc(Br)ccc1O)c1ccccc1C(F)(F)F | 1 µg/mL (≈ 2.58 µM) |  | 16 µg/mL (≈ 41.3 µM) | 16 µg/mL (≈ 41.3 µM) | 16 | 16 | 1 µg/mL (≈ 2.58 µM) | 
13 | O=C(N/N=C/c1cccc(Br)c1O)c1cccc(C(F)(F)F)c1 | 1 µg/mL (≈ 2.58 µM) |  | 16 µg/mL (≈ 41.3 µM) | 16 µg/mL (≈ 41.3 µM) | 16 | 16 |  | 2 µg/mL (≈ 5.17 µM)
14 | O=C(N/N=C/c1cc(Br)ccc1O)c1ccc(Br)c(Br)c1 | 0.25 µg/mL (≈ 0.524 µM) |  | 8 µg/mL (≈ 16.8 µM) | 8 µg/mL (≈ 16.8 µM) | 32 | 32 | 1 µg/mL (≈ 2.1 µM) | 
15 | O=C(N/N=C/c1ccc(Br)cc1O)c1cc(Br)cc(Br)c1 | 1 µg/mL (≈ 2.1 µM) |  | 4 µg/mL (≈ 8.39 µM) | 16 µg/mL (≈ 33.5 µM) | 4 | 16 |  | 1 µg/mL (≈ 2.1 µM)
16 | O=C(N/N=C/c1cc(C(F)(F)F)ccc1O)c1cccc(Br)c1 | 0.5 µg/mL (≈ 1.29 µM) | Active | 16 µg/mL (≈ 41.3 µM) | 16 µg/mL (≈ 41.3 µM) | 32 | 32 |  | 
17 | O=C(N/N=C/c1ccc(Br)cc1O)c1ccc(Br)c(Br)c1 | 0.12 µg/mL (≈ 0.252 µM) |  | 4 µg/mL (≈ 8.39 µM) | 8 µg/mL (≈ 16.8 µM) | 33.3 | 66.6 | 0.5 µg/mL (≈ 1.05 µM) | 
18 | O=C(N/N=C/c1cc(Cl)ccc1O)c1ccc(Br)c(Br)c1 | 0.06 µg/mL (≈ 0.139 µM) |  | 16 µg/mL (≈ 37 µM) | 32 µg/mL (≈ 74 µM) | 267 | 533 |  | 1 µg/mL (≈ 2.31 µM)
19 | O=C(N/N=C/c1cc(Br)cc(Br)c1O)c1cccc(Br)c1Br | 0.5 µg/mL (≈ 0.9 µM) |  | 32 µg/mL (≈ 57.6 µM) | 16 µg/mL (≈ 28.8 µM) | 64 | 32 |  | 2 µg/mL (≈ 3.6 µM)
20 | O=C(N/N=C/c1cc(Br)ccc1O)c1ccc(C(F)(F)F)cc1F | 0.5 µg/mL (≈ 1.23 µM) |  | 16 µg/mL (≈ 39.5 µM) | 16 µg/mL (≈ 39.5 µM) | 32 | 32 |  | 1 µg/mL (≈ 2.47 µM)
21 | O=C(N/N=C/c1c(O)ccc2ccccc12)c1ccc(Br)cc1Br | 0.12 µg/mL (≈ 0.268 µM) |  | 16 µg/mL (≈ 35.7 µM) | 64 µg/mL (≈ 143 µM) | 133 | 533 |  | 0.5 µg/mL (≈ 1.12 µM)
22 | N#Cc1ccc(C(=O)N/N=C/c2cc(Br)cc(Br)c2O)cc1 | 0.06 µg/mL (≈ 0.142 µM) |  | 64 µg/mL (≈ 151 µM) | 16 µg/mL (≈ 37.8 µM) | 1070 | 267 | 1 µg/mL (≈ 2.36 µM) | 
23 | O=C(N/N=C/c1cc(Br)cc(Br)c1O)c1ccc(C(F)(F)F)cc1F | 0.12 µg/mL (≈ 0.248 µM) |  | 64 µg/mL (≈ 132 µM) | 16 µg/mL (≈ 33.1 µM) | 533 | 133 |  | 0.5 µg/mL (≈ 1.03 µM)
24 | O=C(N/N=C/c1cc(Br)cc(Br)c1O)c1ccc(OC(F)(F)F)cc1F | 0.06 µg/mL (≈ 0.12 µM) |  | 16 µg/mL (≈ 32 µM) | 16 µg/mL (≈ 32 µM) | 267 | 267 |  | 0.5 µg/mL (≈ 1 µM)
25 | O=C(N/N=C/c1cc(Cl)cc(Cl)c1O)c1cccc(Br)c1Br | 1 µg/mL (≈ 2.14 µM) |  | 64 µg/mL (≈ 137 µM) | 16 µg/mL (≈ 34.3 µM) | 64 | 16 |  | 1 µg/mL (≈ 2.14 µM)
26 | O=C(N/N=C/c1cc(Br)ccc1O)c1cc(Br)ccc1Br | 0.25 µg/mL (≈ 0.524 µM) |  | 16 µg/mL (≈ 33.5 µM) | 32 µg/mL (≈ 67.1 µM) | 64 | 128 |  | 1 µg/mL (≈ 2.1 µM)
27 | O=C(N/N=C/c1ccc(Br)cc1O)c1cccc(Br)c1 | 0.5 µg/mL (≈ 1.26 µM) |  | 64 µg/mL (≈ 161 µM) | 8 µg/mL (≈ 20.1 µM) | 128 | 16 |  | 0.25 µg/mL (≈ 0.628 µM)
28 | Cc1ccc(O)c(/C=N/NC(=O)c2ccc(Br)c(Br)c2)c1 | 0.12 µg/mL (≈ 0.291 µM) |  | 16 µg/mL (≈ 38.8 µM) | 16 µg/mL (≈ 38.8 µM) | 133 | 133 | 0.5 µg/mL (≈ 1.21 µM) | 
